# According to ChEMBL document CHEMBL3351594, “Cytotoxic dimeric epipolythiodiketopiperazines from the ascomycetous fungus Preussia typharum” (J Nat Prod, 2014):
# Columns and labels:
# [1] = Cytotoxicity against human UACC257 cells by SRB method; format: functional
# In short: (§1)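 NCI-60 in vitro screen panel of human tumor lines; GI50 (molar concentration giving 50% growth inhibition) and TGI (total growth inhibition) taken from dose–response data.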
# HT-29 = experiment: Cytotoxicity against human HT-29 cells by SRB method; format: functional
# In short: (§2)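 NCI-60 in vitro drug screening panel. Values are the molar concentrations giving 50% growth inhibition (GI50) and total growth inhibition (TGI).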
# SF-295 = experiment: Cytotoxicity against human SF295 cells by SRB method; format: functional; in short: as §2
# RXF 393 = experiment: Cytotoxicity against human RXF393 cells by SRB method; format: functional; in short: as §2
# SK-OV-3 = experiment: Resistance ratio of GI50 for human P-gp expressing SKOV3-M6/6 cells to GI50 for human SKOV3 cells; format: functional
# In short: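 SRB assay in SK-OV-3 and its P-gp/MDR1 single-cell clone SK-OV-3/MDR-1-6/6; GI50 from percent growth dose–response curves, n = 3 or 4 independent experiments; relative resistance taken as ratio of GI50 in the MDR line to parental.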
# [2] = Cytotoxicity against human UACC62 cells by SRB method; format: functional; in short: as §1
# M14 = experiment: Cytotoxicity against human M14 cells by SRB method; format: functional; in short: as §2
# HOP-62 = experiment: Cytotoxicity against human HOP62 cells by SRB method; format: functional; in short: as §2
# HCC 2998 = experiment: Cytotoxicity against human HCC2998 cells by SRB method; format: functional; in short: as §2
# KM12 = experiment: Cytotoxicity against human KM12 cells by SRB method; format: functional; in short: as §2
# NCI-H226 = experiment: Cytotoxicity against human NCI-H226 cells by SRB method; format: functional; in short: as §2
# [3] = Cytotoxicity against human OVCAR5 cells by SRB method; format: functional; in short: as §2
# [4] = Toxicity in ip dosed athymic nude mouse xenografted with human UACC62 cells administered every 4 days; format: organism-based, UACC-62; conditions: in vivo
# In short: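 Female athymic nude mice received 2 × 10^6 UACC-62 cells sc into each flank and were randomized at a median tumor volume of 150 mm3 (n = 5/group). Compound was given ip in DMSO–Cremophor (1:1) diluted in 200 μL DPBS (final ≤2.5%). Dose-tolerance testing used 10, 2 and 1.5 mg/kg (every 4 days). Mice were weighed daily for weight loss.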
# Mus musculus [5] = experiment: Toxicity in athymic nude mouse xenografted with human UACC62 cells assessed as rapid and persistent weight loss at 2 mg/kg, ip; format: organism-based, UACC-62; parameters: dose 2 mg/kg, route intraperitoneal; conditions: in vivo
# SR = experiment: Cytotoxicity against human SR cells by SRB method; format: functional; in short: as §1
# HOP-92 = experiment: Cytotoxicity against human HOP92 cells by SRB method; format: functional; in short: as §2
# [6] = Cytotoxicity against human OVCAR4 cells by SRB method; format: functional; in short: as §2
# RPMI-8226 = experiment: Cytotoxicity against human RPMI8226 cells by SRB method; format: functional; in short: as §2
# [7] = Cytotoxicity against human SKOV3 cells by SRB method; format: functional; conditions: SK-OV-3
# In short: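 SRB assay in SK-OV-3 cells; percent cell growth per Boyd et al.; GI50, TGI and LC50 fitted from dose–response curves of percent growth; mean ± SE, n = 3 or 4 independent experiments.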
# SW-620 = experiment: Cytotoxicity against human SW620 cells by SRB method; format: functional; in short: as §1
# [8] = Cytotoxicity against human EKVX cells by SRB method; format: functional; in short: as §2
# COLO 205 = experiment: Cytotoxicity against human COLO205 cells by SRB method; format: functional; in short: as §2
# UACC-62 = experiment: Cytotoxicity against human UACC62 cells assessed as reduction of colony formation incubated for 4 hrs followed by compound washout measured after 14 days relative to vehicle-treated control; format: functional, cell-based
# In short: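 Clonogenic test: 600 UACC-62 cells (RPMI1640, 10% FBS, gentamicin) adhered, exposed 4 h to vehicle (DMSO) or compound, washed with DPBS, fresh medium, grown 14 days; fixed, 0.5% crystal violet in 10% methanol, colonies counted; duplicate/triplicate, n = 2–4 experiments; one-way ANOVA with Dunnett's vs vehicle.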
# 786-0 = experiment: Cytotoxicity against human 786-0 cells by SRB method; format: functional; in short: as §2
# CAKI-1 = experiment: Cytotoxicity against human Caki1 cells by SRB method; format: functional; in short: as §2
# MDA-MB-231 = experiment: Cytotoxicity against human MDA-MB-231 cells by SRB method; format: functional; in short: as §2
# NCI-H322M = experiment: Cytotoxicity against human NCI-H322M cells by SRB method; format: functional; in short: as §2
# T47D = experiment: Cytotoxicity against human T47D cells by SRB method; format: functional; in short: as §1
# ACHN = experiment: Cytotoxicity against human ACHN cells by SRB method; format: functional; in short: as §2
# HeLa = experiment: Cytotoxicity against human HeLa cells assessed as reduction of colony formation incubated for 4 hrs followed by compound washout measured after 14 days relative to vehicle-treated control; format: functional, cell-based
# In short: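 HeLa cells (300) were plated in dishes and treated with vehicle (DMSO) or compound for 4 h. They were then washed with DPBS and given fresh medium. After 14 days, colonies were fixed, stained with 0.5% crystal violet in 10% methanol and counted. Analysis was one-way ANOVA with Dunnett's post hoc test against vehicle.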
# K562 = experiment: Cytotoxicity against human K562 cells by SRB method; format: functional; in short: as §2
# Mus musculus [9] = experiment: Toxicity in athymic nude mouse xenografted with human UACC62 cells assessed as rapid and persistent weight loss at 10 mg/kg, ip; format: organism-based, UACC-62; parameters: dose 10 mg/kg, route intraperitoneal; conditions: in vivo
# [10] = read-out: LC50 (the source's name)
smiles,measurement,setting,value
CC(C)[C@@]12SS[C@]3(C(=O)N1C)[C@@H](O)[C@]1(C45c6ccccc6N[C@H]4N4C(=O)[C@@]6(CO)SS[C@@]4(C(=O)N6C)[C@H]5O)c4ccccc4N[C@@H]1N3C2=O (some centres undefined),GI50,[1]; UACC-257,8.7 nM
same,TGI,[1]; UACC-257,19.5 nM
same,CC50,"[1]; UACC-257, read-out: LC50 (the source's name)",43.7 nM
same,GI50,HT-29,5.6 nM
same,TGI,HT-29,13.5 nM
same,CC50,HT-29; [10],32.4 nM
same,GI50,SF-295,57.5 nM
same,TGI,SF-295,155 nM
same,CC50,SF-295; [10],417 nM
same,GI50,RXF 393,7.8 nM
same,TGI,RXF 393,14.8 nM
same,CC50,RXF 393; [10],28.2 nM
same,Ratio,SK-OV-3,1.7
same,GI50,[2]; UACC-62,18.2 nM
same,TGI,[2]; UACC-62,72.4 nM
same,CC50,"[2]; UACC-62, read-out: LC50 (the source's name)",295 nM
same,GI50,M14,13.5 nM
same,TGI,M14,53.7 nM
same,CC50,M14; [10],182 nM
same,GI50,HOP-62,11.7 nM
same,TGI,HOP-62,30.9 nM
same,CC50,HOP-62; [10],110 nM
same,GI50,HCC 2998,53.7 nM
same,TGI,HCC 2998,115 nM
same,CC50,HCC 2998; [10],246 nM
same,GI50,KM12,19.5 nM
same,TGI,KM12,87.1 nM
same,CC50,KM12; [10],295 nM
same,GI50,NCI-H226,10 nM
same,TGI,NCI-H226,24 nM
same,CC50,NCI-H226; [10],72.4 nM
same,GI50,[3]; OVCAR-5,52.5 nM
same,TGI,[3]; OVCAR-5,138 nM
same,CC50,"[3]; OVCAR-5, read-out: LC50 (the source's name)",363 nM
same,MTD at 96 h,[4],1.5 mg/kg
same,Activity,Mus musculus [5],Toxic
same,GI50,SR,11.2 nM
same,TGI,SR,31.6 nM
same,CC50,SR; [10],> 50000 nM
same,GI50,HOP-92,11 nM
same,TGI,HOP-92,28.8 nM
same,CC50,HOP-92; [10],112 nM
same,GI50,[6]; OVCAR-4,5.9 nM
same,TGI,[6]; OVCAR-4,12.9 nM
same,CC50,"[6]; OVCAR-4, read-out: LC50 (the source's name)",27.5 nM
same,GI50,RPMI-8226,12.3 nM
same,TGI,RPMI-8226,34.7 nM
same,CC50,RPMI-8226; [10],> 50000 nM
same,GI50,[7],11.5 nM
same,LC50,[7],190 nM
same,TGI,[7],33.9 nM
same,GI50,SW-620,8.3 nM
same,TGI,SW-620,31.6 nM
same,CC50,SW-620; [10],129 nM
same,GI50,[8],28.2 nM
same,TGI,[8],257 nM
same,CC50,[8]; [10],2040 nM
same,GI50,COLO 205,14.8 nM
same,TGI,COLO 205,49 nM
same,CC50,COLO 205; [10],155 nM
same,Activity,UACC-62,Dose-dependent effect
same,GI50,786-0,11.7 nM
same,TGI,786-0,26.3 nM
same,CC50,786-0; [10],70.8 nM
same,GI50,CAKI-1,8.7 nM
same,TGI,CAKI-1,22.4 nM
same,CC50,CAKI-1; [10],85.1 nM
same,GI50,MDA-MB-231,18.6 nM
same,TGI,MDA-MB-231,70.8 nM
same,CC50,MDA-MB-231; [10],324 nM
same,GI50,NCI-H322M,20 nM
same,TGI,NCI-H322M,102 nM
same,CC50,NCI-H322M; [10],490 nM
same,GI50,T47D,9.1 nM
same,TGI,T47D,26.3 nM
same,CC50,T47D; [10],102 nM
same,GI50,ACHN,15.5 nM
same,TGI,ACHN,60.3 nM
same,CC50,ACHN; [10],234 nM
same,Activity,HeLa,Dose-dependent effect
same,GI50,K562,14.8 nM
same,TGI,K562,115 nM
same,CC50,K562; [10],> 50000 nM
same,Activity,Mus musculus [9],5%
